{"source": "ChEMBL document CHEMBL1641579", "about": "“Synthesis and biological evaluation of 7-substituted-1-(3-bromophenylamino)isoquinoline-4-carbonitriles as inhibitors of myosin light chain kinase and epidermal growth factor receptor” (Bioorg Med Chem, 2011)", "key": {"[1]": {"assay": "Growth inhibition of human H820 cells assessed as ATP level after 96 hrs by CellTiter-Glo assay", "assay_type": "functional", "settings": "NCI-H820, 96 h", "method_in_brief": "(§1)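 NSCLC lines maintained as in earlier work and authenticated by mutational analysis and SNP arrays. Cells were plated in 384-well format and allowed 24 h before compound addition as 10 threefold serial dilutions (DMSO stocks). After 96 h, viability was read as cellular ATP by CellTiter-Glo. GI50 was fitted with an R package.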"}, "NCI-H661": {"system": "NCI-H661", "assay": "Growth inhibition of human NCI-H661 cells assessed as ATP level after 96 hrs by CellTiter-Glo assay", "assay_type": "functional", "settings": "NCI-H661, 96 h"}, "NCI-H520": {"system": "NCI-H520", "assay": "Growth inhibition of human NCI-H520 cells assessed as ATP level after 96 hrs by CellTiter-Glo assay", "assay_type": "functional", "settings": "NCI-H520, 96 h"}, "[2]": {"assay": "Growth inhibition of human HCC461 cells assessed as ATP level after 96 hrs by CellTiter-Glo assay", "assay_type": "functional", "settings": "HCC461, 96 h", "method_in_brief": "as §1"}, "LCLC-97TM1": {"system": "LCLC-97TM1", "assay": "Growth inhibition of human LCLC97TM1 cells assessed as ATP level after 96 hrs by CellTiter-Glo assay", "assay_type": "functional", "settings": "LCLC-97TM1, 96 h", "method_in_brief": "as §1"}, "NCI-H2052": {"system": "NCI-H2052", "assay": "Growth inhibition of human NCI-H2052 cells assessed as ATP level after 96 hrs by CellTiter-Glo assay", "assay_type": "functional", "settings": "NCI-H2052, 96 h"}, "NCI-H2228": {"system": "NCI-H2228", "assay": "Growth inhibition of human NCI-H2228 cells assessed as ATP level after 96 hrs by CellTiter-Glo assay", "assay_type": "functional", "settings": "NCI-H2228, 96 h"}, "NCI-H2347": {"system": "NCI-H2347", "assay": "Growth inhibition of human NCI-H2347 cells assessed as ATP level after 96 hrs by CellTiter-Glo assay", "assay_type": "functional", "settings": "NCI-H2347, 96 h"}, "NCI-H647": {"system": "NCI-H647", "assay": "Growth inhibition of human NCI-H647 cells assessed as ATP level after 96 hrs by CellTiter-Glo assay", "assay_type": "functional", "settings": "NCI-H647, 96 h"}, "[3]": {"system": "Epidermal growth factor receptor (Homo sapiens), P00533 [T790M]", "sequence (P00533 whole entry T790M)": "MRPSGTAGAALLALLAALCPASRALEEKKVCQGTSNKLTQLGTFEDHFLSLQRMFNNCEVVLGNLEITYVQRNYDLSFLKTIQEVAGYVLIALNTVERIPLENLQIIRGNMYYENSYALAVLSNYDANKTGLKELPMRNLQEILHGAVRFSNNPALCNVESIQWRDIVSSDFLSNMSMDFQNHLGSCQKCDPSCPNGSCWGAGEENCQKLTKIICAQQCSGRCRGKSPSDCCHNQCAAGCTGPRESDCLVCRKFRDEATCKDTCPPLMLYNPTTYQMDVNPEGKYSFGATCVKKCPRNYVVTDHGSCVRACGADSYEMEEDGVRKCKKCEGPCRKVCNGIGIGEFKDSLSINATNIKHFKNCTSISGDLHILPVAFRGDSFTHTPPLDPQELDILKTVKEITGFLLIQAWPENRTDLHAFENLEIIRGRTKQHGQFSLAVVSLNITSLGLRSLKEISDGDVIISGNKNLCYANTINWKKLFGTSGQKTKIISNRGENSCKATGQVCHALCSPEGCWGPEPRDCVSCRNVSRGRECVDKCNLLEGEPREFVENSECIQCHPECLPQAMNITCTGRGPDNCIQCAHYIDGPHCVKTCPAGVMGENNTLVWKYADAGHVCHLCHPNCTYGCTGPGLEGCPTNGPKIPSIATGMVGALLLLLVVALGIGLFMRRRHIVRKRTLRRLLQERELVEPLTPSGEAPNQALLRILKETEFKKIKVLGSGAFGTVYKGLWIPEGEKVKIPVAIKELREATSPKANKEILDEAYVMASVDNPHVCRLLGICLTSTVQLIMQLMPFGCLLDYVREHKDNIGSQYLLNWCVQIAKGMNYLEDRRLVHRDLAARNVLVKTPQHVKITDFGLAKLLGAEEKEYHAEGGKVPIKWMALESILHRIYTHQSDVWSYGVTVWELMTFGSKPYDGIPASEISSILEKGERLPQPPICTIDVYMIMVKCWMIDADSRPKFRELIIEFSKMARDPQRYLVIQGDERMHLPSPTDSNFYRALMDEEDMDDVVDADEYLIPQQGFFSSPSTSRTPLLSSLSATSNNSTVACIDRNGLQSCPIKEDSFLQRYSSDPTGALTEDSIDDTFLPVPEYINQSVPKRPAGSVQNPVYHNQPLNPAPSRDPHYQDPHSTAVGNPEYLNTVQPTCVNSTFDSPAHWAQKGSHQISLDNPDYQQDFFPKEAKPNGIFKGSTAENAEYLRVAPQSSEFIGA", "assay": "Inhibition of EGFR T790M mutant activation expressed in human drug-resistant H1975 cells", "assay_type": "cell-based"}}, "note": "Calls of active or inactive are those of the source. The rule behind the calls is not given here.", "data": [{"smiles": "CN(C)C/C=C/C(=O)Nc1ccc2c(C#N)cnc(Nc3cccc(Br)c3)c2c1", "values": [{"measurement": "GI50", "setting": "[1]", "result": 12.9, "unit": "µM"}, {"measurement": "GI50", "setting": "NCI-H661", "result": 14, "unit": "µM"}, {"measurement": "GI50", "setting": "NCI-H520", "result": 16, "unit": "µM"}, {"measurement": "GI50", "setting": "[2]", "result": 16, "unit": "µM"}, {"measurement": "GI50", "setting": "LCLC-97TM1", "result": 19.5, "unit": "µM"}, {"measurement": "GI50", "setting": "NCI-H2052", "result": 21.6, "unit": "µM"}, {"measurement": "GI50", "setting": "NCI-H2228", "result": 21.9, "unit": "µM"}, {"measurement": "GI50", "setting": "NCI-H2347", "result": 22.9, "unit": "µM"}, {"measurement": "GI50", "setting": "NCI-H647", "result": 26.3, "unit": "µM"}, {"measurement": "inhibition", "setting": "[3]", "result": "Active"}]}]}
